Assay results published in ChEMBL document CHEMBL1127441, “Design, synthesis, and neurochemical evaluation of 2-amino-5-(alkoxycarbonyl)-3,4,5,6-tetrahydropyridines and 2-amino-5-(alkoxycarbonyl)-1,4,5,6-tetrahydropyrimidines as M1 muscarinic receptor agonists” (J Med Chem, 1994).

Key:
[1] = biological target: Muscarinic acetylcholine receptor; test: Affinity for muscarinic receptor in rat brain was measured by inhibition of [3H](R)-quinuclidinyl benzilate (QNB) binding; type: tissue-based
[2] = species: Rattus norvegicus; test: Stimulation of phosphoinositide (PI) metabolism in rat cortex at 100 uM; type: functional
Outline: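 Rat cerebral cortex slices cross-chopped at 300 μm, preincubated in oxygenated Krebs-Henseleit buffer at 37 °C. Labeled 30 min with 0.3 mM [3H]inositol and 10 mM LiCl, then 45 min with agonist at 100 μM, or buffer for basal. Stopped with CHCl3/MeOH. Total [3H]inositol phosphates isolated on anion-exchange cartridges and counted. Given as % above basal; mean ± SEM, three independent experiments.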

[3] = biological target: T1, Muscarinic acetylcholine receptor M1 (Rattus norvegicus, UniProt P08482); test: (§1) Affinity for muscarinic receptor M1 in rat brain was measured by inhibition of [3H](R)-quinuclidinyl benzilate (QNB) binding; type: tissue-based
T1 sequence (P08482 whole entry): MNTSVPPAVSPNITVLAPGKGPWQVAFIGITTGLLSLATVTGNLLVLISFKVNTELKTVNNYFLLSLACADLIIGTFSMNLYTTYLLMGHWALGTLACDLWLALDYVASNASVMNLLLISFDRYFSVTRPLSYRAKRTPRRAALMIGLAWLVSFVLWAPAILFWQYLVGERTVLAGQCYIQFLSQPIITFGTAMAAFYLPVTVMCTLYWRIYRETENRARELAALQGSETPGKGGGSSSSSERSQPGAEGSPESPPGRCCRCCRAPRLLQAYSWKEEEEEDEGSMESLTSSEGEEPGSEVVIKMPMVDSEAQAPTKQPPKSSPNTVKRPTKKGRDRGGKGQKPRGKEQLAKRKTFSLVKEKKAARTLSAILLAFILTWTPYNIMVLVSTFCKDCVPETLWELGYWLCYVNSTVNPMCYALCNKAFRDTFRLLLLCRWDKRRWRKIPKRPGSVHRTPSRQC
Outline: (§2)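 Competition against 50 pM [3H]-(R)-QNB in rat brain membrane suspension, about 10 pM receptors (4 mg/mL protein), 40 mM Na/K phosphate pH 7.4, varying compound concentrations. Incubation 2.0 h at room temperature, then glass fiber filtration and two cold buffer washes. Nonspecific binding with 1000-fold excess atropine. IC50 from Hill plots; mean ± SEM, three independent experiments in triplicate.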

[4] = biological target: Muscarinic acetylcholine receptor; test: as §1; type: tissue-based; outline: as §2

Compound | IC50 [1] [µM] | PI metabolism [2] [%] | IC50 [3] [µM] | IC50 [4] [µM]
CCCOC(=O)C1CN=C(N)NC1.Cl (stereo unspecified) | 4.8 | 4.3 |  | 
COC(=O)C1CCC(N)=NC1.Cl (stereo unspecified) | 10 | 260 |  | 
COC(=O)C1CN=C(N)NC1.Cl (stereo unspecified) | 22 | 81 |  | 
C[N+](C)(C)CCOC(N)=O.[Cl-] [CARBACHOL] |  | 470 |  | 
C#CCOC(=O)C1CCC(N)=NC1.Cl (stereo unspecified) | 2.3 | 120 |  | 
COC(=O)C1CN=CNC1.Cl (stereo unspecified) |  | 110 |  | 
C#CCOC(=O)C1CN=C(N)NC1.Cl (stereo unspecified) | 31 | 150 |  | 
CCCOC(=O)C1CCC(N)=NC1.Cl (stereo unspecified) | 1.7 | 51 |  | 
CCOC(=O)C1CN=C(N)NC1.Cl (stereo unspecified) | 8.2 | 28 |  | 
CCCOC(=O)C1CN=CNC1.Cl (stereo unspecified) |  | 7.1 |  | 
CC(C)OC(=O)C1CN=CNC1.Cl (stereo unspecified) |  | 7.2 |  | 
COC(=O)C1CCN=C(N)C1.Cl (stereo unspecified) |  | 9 | 120 | 
COC(=O)C1CCN=C(N)N1.Cl (stereo unspecified) |  |  |  | 4300
COC(=O)C1CCCC(N)=N1.Cl (stereo unspecified) |  | 8.1 | 250 | 
CC(C)OC(=O)C1CN=C(N)NC1.Cl (stereo unspecified) | 29 | 23 |  | 
C#CCOC(=O)C1CN=CNC1.Cl (stereo unspecified) |  | 230 |  | 
COC(=O)C1CCCN=C1N.Cl (stereo unspecified) |  | -5.5 | 320 | 
CCOC(=O)C1CCC(N)=NC1.Cl (stereo unspecified) | 4.3 | 31 |  | 
CCOC(=O)C1CN=CNC1.Cl (stereo unspecified) |  | 150 |  | 
